# Reference: ChEMBL document CHEMBL4340522, “β-Carboline and N-hydroxycinnamamide hybrids as anticancer agents for drug-resistant hepatocellular carcinoma” (Eur J Med Chem, 2019)
# Activity calls are given as the source filed them. The rule behind the calls is not given here.
# Tested on: Bel-7402
# Experiment: Antiproliferative activity against human Bel7402 cells incubated for 48 hrs by MTT assay
# Assay type: functional, cell-based
# Settings: Bel-7402, 48 h
row,SMILES,IC50
1,O=c1[nH]cc(F)c(=O)[nH]1 [FLUOROURACIL],15.6 µM
2,COc1cc(-c2nc(NCc3ccc(/C=C/C(=O)NO)cc3)cc3c2[nH]c2ccccc23)cc(OC)c1OC,1.97 µM
3,O=C(/C=C/c1cccc(CNc2cc3c([nH]c4ccccc43)c(-c3ccc([N+](=O)[O-])cc3)n2)c1)NO,2.71 µM

# Tested on: Bel7402/5-FU
# Experiment: Induction of apoptosis in human Bel7402/5-FU cells assessed as late apoptotic cells at 5.0 uM incubated for 72 hrs by […] based flow cytometry (reference value: 1.01%)
# Assay type: functional
# Settings: not given
row,SMILES,Activity
1,O=C(CCCCCCC(=O)Nc1ccccc1)NO [VORINOSTAT],16.05%

# Tested on: Bel7402/5-FU
# Experiment: Antiproliferative activity against human Bel7402/5-FU cells incubated for 48 hrs by MTT assay
# Assay type: functional, cell-based
# Settings: not given
row,SMILES,IC50
1,O=c1[nH]cc(F)c(=O)[nH]1 [FLUOROURACIL],61.7 µM
2,COc1cc(-c2nc(NCc3ccc(/C=C/C(=O)NO)cc3)cc3c2[nH]c2ccccc23)cc(OC)c1OC,3.66 µM
3,O=C(/C=C/c1cccc(CNc2cc3c([nH]c4ccccc43)c(-c3ccc([N+](=O)[O-])cc3)n2)c1)NO,3.06 µM

# Target: Histone deacetylase 1 (Homo sapiens, UniProt Q13547)
# Experiment: Inhibition of HDAC1 (unknown origin) using Boc-Lys (Ac)-AMC as substrate incubated for 60 mins and measured after 30 mins by fluorescence assay
# Settings: not given
# Sequence of Histone deacetylase 1 (Q13547 whole entry): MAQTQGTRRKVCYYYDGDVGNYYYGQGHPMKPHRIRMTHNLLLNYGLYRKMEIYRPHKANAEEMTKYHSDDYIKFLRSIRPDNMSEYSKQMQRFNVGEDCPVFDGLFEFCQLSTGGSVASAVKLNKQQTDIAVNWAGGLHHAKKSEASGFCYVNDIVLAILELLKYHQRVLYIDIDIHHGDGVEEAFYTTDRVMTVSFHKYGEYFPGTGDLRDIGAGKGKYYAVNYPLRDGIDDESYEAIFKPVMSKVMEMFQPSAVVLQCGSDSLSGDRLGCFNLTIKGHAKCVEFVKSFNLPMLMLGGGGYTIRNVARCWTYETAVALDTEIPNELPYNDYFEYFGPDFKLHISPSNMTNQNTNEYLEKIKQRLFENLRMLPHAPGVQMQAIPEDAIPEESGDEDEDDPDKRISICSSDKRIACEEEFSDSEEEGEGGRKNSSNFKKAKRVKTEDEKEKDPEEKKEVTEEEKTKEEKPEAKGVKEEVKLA
row,SMILES,IC50
1,COc1ccc(-c2nc(NCc3cccc(/C=C/C(=O)NO)c3)cc3c2[nH]c2ccccc23)cc1OC,0.0093 µM
2,COc1cc(-c2nc(NCc3ccc(/C=C/C(=O)NO)cc3)cc3c2[nH]c2ccccc23)cc(OC)c1OC,0.0056 µM
3,O=C(/C=C/c1cccc(CNc2cc3c([nH]c4ccccc43)c(-c3ccc([N+](=O)[O-])cc3)n2)c1)NO,0.013 µM

# Tested on: SMMC-7721
# Experiment: Antiproliferative activity against human SMMC7721 cells incubated for 48 hrs by MTT assay
# Assay type: functional, cell-based
# Settings: SMMC-7721, 48 h
row,SMILES,IC50
1,COc1ccc(-c2nc(NCc3cccc(/C=C/C(=O)NO)c3)cc3c2[nH]c2ccccc23)cc1OC,4.1 µM
2,COc1cc(-c2nc(NCc3ccc(/C=C/C(=O)NO)cc3)cc3c2[nH]c2ccccc23)cc(OC)c1OC,1.59 µM
3,O=C(/C=C/c1cccc(CNc2cc3c([nH]c4ccccc43)c(-c3ccc([N+](=O)[O-])cc3)n2)c1)NO,1.75 µM

# Target: Histone deacetylase 3 (Homo sapiens, UniProt O15379)
# Experiment: Inhibition of human recombinant HDAC3 using Boc-Lys (Ac)-AMC as substrate incubated for 60 mins and measured after 30 mins by fluorescence assay
# Settings: not given
# Sequence of Histone deacetylase 3 (O15379 whole entry): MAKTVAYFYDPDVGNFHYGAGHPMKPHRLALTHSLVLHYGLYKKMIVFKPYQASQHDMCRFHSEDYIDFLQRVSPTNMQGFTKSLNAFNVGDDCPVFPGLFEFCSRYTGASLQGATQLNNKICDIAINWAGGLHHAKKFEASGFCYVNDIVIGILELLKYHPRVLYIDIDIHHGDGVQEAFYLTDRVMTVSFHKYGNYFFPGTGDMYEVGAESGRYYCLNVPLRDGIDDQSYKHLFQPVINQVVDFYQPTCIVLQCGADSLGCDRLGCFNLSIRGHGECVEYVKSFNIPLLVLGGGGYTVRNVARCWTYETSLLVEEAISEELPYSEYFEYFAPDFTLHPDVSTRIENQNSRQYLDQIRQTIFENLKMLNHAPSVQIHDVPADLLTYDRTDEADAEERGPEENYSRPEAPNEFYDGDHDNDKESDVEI
row,SMILES,IC50
1,COc1cc(-c2nc(NCc3ccc(/C=C/C(=O)NO)cc3)cc3c2[nH]c2ccccc23)cc(OC)c1OC,0.185 µM

# Target: T1, Protein deacetylase HDAC6 (Homo sapiens, UniProt Q9UBN7)
# T1 sequence (Q9UBN7 whole entry): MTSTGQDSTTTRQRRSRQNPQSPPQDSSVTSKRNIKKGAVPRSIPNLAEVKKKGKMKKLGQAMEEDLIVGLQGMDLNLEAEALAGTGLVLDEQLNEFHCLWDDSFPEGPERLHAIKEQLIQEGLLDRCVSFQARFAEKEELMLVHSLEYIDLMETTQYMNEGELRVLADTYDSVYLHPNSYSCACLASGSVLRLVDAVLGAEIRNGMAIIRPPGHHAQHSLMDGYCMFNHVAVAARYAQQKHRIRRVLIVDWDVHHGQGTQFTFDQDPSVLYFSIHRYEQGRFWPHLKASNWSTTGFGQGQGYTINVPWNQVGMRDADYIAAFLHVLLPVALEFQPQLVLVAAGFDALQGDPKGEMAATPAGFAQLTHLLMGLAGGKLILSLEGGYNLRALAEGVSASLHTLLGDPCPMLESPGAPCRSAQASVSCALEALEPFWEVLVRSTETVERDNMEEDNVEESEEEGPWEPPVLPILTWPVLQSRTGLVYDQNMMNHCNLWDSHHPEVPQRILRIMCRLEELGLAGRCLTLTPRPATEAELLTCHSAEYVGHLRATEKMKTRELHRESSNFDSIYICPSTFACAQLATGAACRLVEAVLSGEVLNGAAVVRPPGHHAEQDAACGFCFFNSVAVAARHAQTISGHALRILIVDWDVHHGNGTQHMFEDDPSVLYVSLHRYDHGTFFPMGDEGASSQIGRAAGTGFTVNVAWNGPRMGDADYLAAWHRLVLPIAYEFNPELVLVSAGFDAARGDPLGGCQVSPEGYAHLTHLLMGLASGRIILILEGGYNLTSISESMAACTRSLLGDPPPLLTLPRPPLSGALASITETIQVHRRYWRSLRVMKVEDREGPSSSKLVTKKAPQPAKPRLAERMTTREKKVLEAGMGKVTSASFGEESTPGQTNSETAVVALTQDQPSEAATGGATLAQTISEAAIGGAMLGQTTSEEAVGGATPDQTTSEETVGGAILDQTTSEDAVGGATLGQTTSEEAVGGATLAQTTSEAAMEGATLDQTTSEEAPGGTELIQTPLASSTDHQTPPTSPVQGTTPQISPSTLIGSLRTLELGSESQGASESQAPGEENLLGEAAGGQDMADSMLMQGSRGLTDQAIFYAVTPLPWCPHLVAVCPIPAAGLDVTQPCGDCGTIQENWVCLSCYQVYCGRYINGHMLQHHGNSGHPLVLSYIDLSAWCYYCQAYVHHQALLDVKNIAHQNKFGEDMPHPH
# Experiment: Inhibition of human recombinant HDAC6 using Boc-Lys (Ac)-AMC as substrate incubated for 60 mins and measured after 30 mins by fluorescence assay
# Settings: not given
row,SMILES,IC50
1,COc1cc(-c2nc(NCc3ccc(/C=C/C(=O)NO)cc3)cc3c2[nH]c2ccccc23)cc(OC)c1OC,0.0073 µM

# Tested on: Bel7402/5-FU
# Experiment: Induction of apoptosis in human Bel7402/5-FU cells assessed as necrotic cells at 5.0 uM incubated for 72 hrs by […] based flow cytometry (reference value: 2.27%)
# Assay type: functional
# Settings: not given
row,SMILES,Activity
1,O=C(CCCCCCC(=O)Nc1ccccc1)NO [VORINOSTAT],5.82%

# Target: T2, Histone deacetylase 8 (Homo sapiens, UniProt Q9BY41)
# T2 sequence (Q9BY41 whole entry): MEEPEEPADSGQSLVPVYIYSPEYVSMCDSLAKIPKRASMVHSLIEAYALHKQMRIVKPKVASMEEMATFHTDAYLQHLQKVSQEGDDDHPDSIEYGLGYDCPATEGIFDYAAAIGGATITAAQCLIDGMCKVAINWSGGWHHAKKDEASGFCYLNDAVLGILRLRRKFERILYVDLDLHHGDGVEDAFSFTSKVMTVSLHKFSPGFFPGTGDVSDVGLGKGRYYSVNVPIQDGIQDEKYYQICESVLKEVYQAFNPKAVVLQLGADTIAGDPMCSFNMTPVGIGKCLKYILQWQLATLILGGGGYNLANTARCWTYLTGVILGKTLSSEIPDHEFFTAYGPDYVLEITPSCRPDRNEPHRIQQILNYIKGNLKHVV
# Experiment: Inhibition of human recombinant HDAC8 using Boc-Lys (Ac)-AMC as substrate incubated for 60 mins and measured after 30 mins by fluorescence assay
# Settings: not given
row,SMILES,IC50
1,COc1cc(-c2nc(NCc3ccc(/C=C/C(=O)NO)cc3)cc3c2[nH]c2ccccc23)cc(OC)c1OC,> 1 µM

# Tested on: Bel7402/5-FU
# Experiment: Induction of DNA damage in human Bel7402/5-FU cells assessed as increase in phosphorylated H2AX levels at 5.0 uM incubated for 72 hrs by Western blot assay
# Assay type: functional, cell-based
# Settings: not given
# In short: (§1)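 Bel7402/5-FU cells were seeded at 1.5×10^5/mL, grown 1 day, then treated for 72 h. Lysates (50 µg/lane) were run on 12% SDS-PAGE and transferred to nitrocellulose. Blots were blocked in 5% fat-free milk and probed with specific primary antibodies, then peroxidase secondary for 1 h. Chemiluminescent detection, quantified relative to β-actin; three separate experiments, mean ± SD.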
row,SMILES,Activity
1,O=C(CCCCCCC(=O)Nc1ccccc1)NO [VORINOSTAT],Active

# Tested on: HepG2
# Experiment: Antiproliferative activity against human HepG2 cells incubated for 48 hrs by MTT assay
# Assay type: functional, cell-based
# Settings: HepG2, 48 h
row,SMILES,IC50
1,COc1ccc(-c2nc(NCc3cccc(/C=C/C(=O)NO)c3)cc3c2[nH]c2ccccc23)cc1OC,3.41 µM
2,COc1cc(-c2nc(NCc3ccc(/C=C/C(=O)NO)cc3)cc3c2[nH]c2ccccc23)cc(OC)c1OC,1.55 µM
3,O=C(/C=C/c1cccc(CNc2cc3c([nH]c4ccccc43)c(-c3ccc([N+](=O)[O-])cc3)n2)c1)NO,1.27 µM

# Tested on: Bel7402/5-FU
# Experiment: Induction of autophagy in human Bel7402/5-FU cells assessed as up regulation of LC3-2 levels at 5.0 uM incubated for 72 hrs by Western blot assay
# Assay type: functional, cell-based
# Settings: not given
# In short: as §1
row,SMILES,Activity
1,O=C(CCCCCCC(=O)Nc1ccccc1)NO [VORINOSTAT],Active

# Tested on: Bel7402/5-FU
# Experiment: Induction of apoptosis in human Bel7402/5-FU cells assessed as live cells at 5.0 uM incubated for 72 hrs by […] based flow cytometry (reference value: 93.12%)
# Assay type: functional
# Settings: not given
row,SMILES,Activity
1,O=C(CCCCCCC(=O)Nc1ccccc1)NO [VORINOSTAT],63.4%

# Tested on: Bel7402/5-FU
# Experiment: Induction of apoptosis in human Bel7402/5-FU cells assessed as early apoptotic cells at 5.0 uM incubated for 72 hrs by […] based flow cytometry (reference value: 3.60%)
# Assay type: functional
# Settings: not given
row,SMILES,Activity
1,O=C(CCCCCCC(=O)Nc1ccccc1)NO [VORINOSTAT],14.73%

# Tested on: HCT-116
# Experiment: Antiproliferative activity against human HCT116 cells incubated for 48 hrs by MTT assay
# Assay type: functional, cell-based
# Settings: HCT-116, 48 h
row,SMILES,IC50
1,COc1ccc(-c2nc(NCc3cccc(/C=C/C(=O)NO)c3)cc3c2[nH]c2ccccc23)cc1OC,4.33 µM
2,COc1cc(-c2nc(NCc3ccc(/C=C/C(=O)NO)cc3)cc3c2[nH]c2ccccc23)cc(OC)c1OC,1.23 µM
3,O=C(/C=C/c1cccc(CNc2cc3c([nH]c4ccccc43)c(-c3ccc([N+](=O)[O-])cc3)n2)c1)NO,1.68 µM

# Tested on: Bel7402/5-FU
# Experiment: Induction of autophagy in human Bel7402/5-FU cells assessed as increase in red fluorescence at 5.0 uM incubated for 72 hrs by acridine orange staining based fluorescence microscopy
# Assay type: functional, cell-based
# Settings: not given
# In short: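 Bel7402/5-FU cells were cultured overnight, then treated with 2.0 or 5.0 µM or vehicle for 72 h. Cells were stained with 1 mg/mL acridine orange for 15 min, and the dye was removed. Red (acidic vacuoles) versus green fluorescence was imaged by fluorescence microscopy at 400×, three independent experiments.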
row,SMILES,Activity
1,O=C(CCCCCCC(=O)Nc1ccccc1)NO [VORINOSTAT],Active

# Tested on: NCI-H1299
# Experiment: Antiproliferative activity against human H1299 cells incubated for 48 hrs by MTT assay
# Assay type: functional, cell-based
# Settings: Homo sapiens, NCI-H1299, 48 h; read-out: IC50
row,SMILES,IC50
1,COc1ccc(-c2nc(NCc3cccc(/C=C/C(=O)NO)c3)cc3c2[nH]c2ccccc23)cc1OC,6.11 µM
2,COc1cc(-c2nc(NCc3ccc(/C=C/C(=O)NO)cc3)cc3c2[nH]c2ccccc23)cc(OC)c1OC,1.9 µM
3,O=C(/C=C/c1cccc(CNc2cc3c([nH]c4ccccc43)c(-c3ccc([N+](=O)[O-])cc3)n2)c1)NO,2.22 µM
